From ChEMBL document CHEMBL1129260, “Evaluation of the stability and animal biodistribution of gadolinium (III) benzylamine-derivatized diethylenetriaminepentaacetic acid” (J Med Chem, 1996)

Tests used:
Conditions in all cases: in vivo
Rattus norvegicus [1] = species on record: Rattus norvegicus; assay: Biodistribution of Gd-LDTA (conjugated with mannose BSA) protein using [111In]- in mature female Sprague-Dawley rat colon after injecting for 4 hour.; assay type: ADME, organism-based
Outline: (§1)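 Conjugate of SCN-LDTPA with BSA, mannosylated BSA or galactosylated BSA (10 equiv chelate, pH 9 bicine, RT 24 h; FPLC-purified) was labelled with 340 μCi 111In acetate at pH 5.5 for 45 min. It was then gel-filtered (Biospin-6) and checked for purity by FPLC. Mature female Sprague-Dawley rats received 19 μg of conjugate. Four rats per time point (1, 4, 24, 48 h) were killed; blood, liver, bone, kidney and colon were taken and %ID/organ was calculated.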

Rattus norvegicus [2] = species on record: Rattus norvegicus; assay: Biodistribution of Gd-LDTA (conjugated with mannose BSA) protein using [111In]- in mature female Sprague-Dawley rat colon after injecting for 48 hour.; assay type: ADME, organism-based
Rattus norvegicus [3] = species on record: Rattus norvegicus; assay: Biodistribution of In-LDTA (conjugated with BSA) protein using [111In]- in mature female Sprague-Dawley rat bone after injecting for 4 hour.; assay type: ADME, organism-based, Bone element
Outline: (§2)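 SCN-LDTPA was coupled (pH 9 bicine, 24 h, RT) to BSA, mannosylated BSA or galactosylated BSA and FPLC-purified. The conjugate (400 μg) was labeled with 340 μCi 111In acetate at pH 5.5 for 45 min and gel-filtered. Mature female Sprague-Dawley rats received 19 μg of conjugate; four rats per time point. Blood, liver, bone, kidney and colon were taken and reported as %ID/organ.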

Rattus norvegicus [4] = species on record: Rattus norvegicus; assay: Biodistribution of Gd-LDTA (conjugated with mannose BSA) protein using [111In]- in mature female Sprague-Dawley rat colon after injecting for 96 hour.; assay type: ADME, organism-based
Rattus norvegicus [5] = species on record: Rattus norvegicus; assay: Biodistribution of Gd-LDTA (conjugated with mannose BSA) protein using [111In]- in mature female Sprague-Dawley rat kidney after injecting for 48 hour.; assay type: ADME, organism-based
Rattus norvegicus [6] = species on record: Rattus norvegicus; assay: Biodistribution of In-LDTA (conjugated with mannoseBSA) protein using [111In]- in mature female Sprague-Dawley rat colon after injecting for 24 hour.; assay type: ADME, organism-based; outline: as §2
Rattus norvegicus [7] = species on record: Rattus norvegicus; assay: Biodistribution of In-LDTA (conjugated with mannoseBSA) protein using [111In]- in mature female Sprague-Dawley rat colon after injecting for 4 hour.; assay type: ADME, organism-based; outline: as §2
Rattus norvegicus [8] = species on record: Rattus norvegicus; assay: Biodistribution of In-LDTA (conjugated with BSA) protein using [111In]- in mature female Sprague-Dawley rat colon after injecting for 24 hour.; assay type: ADME, organism-based; outline: as §2
Rattus norvegicus [9] = species on record: Rattus norvegicus; assay: Biodistribution of In-LDTA (conjugated with BSA) protein using [111In]- in mature female Sprague-Dawley rat kidney after injecting for 1 hour.; assay type: ADME, organism-based; outline: as §2
Rattus norvegicus [10] = species on record: Rattus norvegicus; assay: Biodistribution of In-LDTA (conjugated with galactose BSA)protein using [111In]- in mature female Sprague-Dawley rat blood after injecting for 4 hour.; assay type: ADME, organism-based; outline: as §2
Rattus norvegicus [11] = species on record: Rattus norvegicus; assay: Biodistribution of In-LDTA (conjugated with galactose BSA)protein using [111In]- in mature female Sprague-Dawley rat bone after injecting for 24 hour.; assay type: ADME, organism-based, Bone element; outline: as §2
Rattus norvegicus [12] = species on record: Rattus norvegicus; assay: Biodistribution of In-LDTA (conjugated with galactose BSA)protein using [111In]- in mature female Sprague-Dawley rat bone after injecting for 4 hour.; assay type: ADME, organism-based, Bone element; outline: as §2
Rattus norvegicus [13] = species on record: Rattus norvegicus; assay: Biodistribution of In-LDTA (conjugated with galactose BSA)protein using [111In]- in mature female Sprague-Dawley rat bone after injecting for 48 hour.; assay type: ADME, organism-based, Bone element; outline: as §2
Rattus norvegicus [14] = species on record: Rattus norvegicus; assay: Biodistribution of In-LDTA (conjugated with galactose BSA)protein using [111In]- in mature female Sprague-Dawley rat kidney after injecting for 24 hour.; assay type: ADME, organism-based; outline: as §2
Rattus norvegicus [15] = species on record: Rattus norvegicus; assay: Biodistribution of In-LDTA (conjugated with mannoseBSA) protein using [111In]- in mature female Sprague-Dawley rat bone after injecting for 1 hour.; assay type: ADME, organism-based, Bone element; outline: as §2
Rattus norvegicus [16] = species on record: Rattus norvegicus; assay: Biodistribution of In-LDTA (conjugated with BSA) protein using [111In]- in mature female Sprague-Dawley rat liver after injecting for 4 hour.; assay type: ADME, organism-based; outline: as §2
Rattus norvegicus [17] = species on record: Rattus norvegicus; assay: Biodistribution of Gd-LDTA (conjugated with mannose BSA) protein using [111In]- in mature female Sprague-Dawley rat bone marrow after injecting for 24 hour.; assay type: ADME, organism-based
Rattus norvegicus [18] = species on record: Rattus norvegicus; assay: Biodistribution of Gd-LDTA (conjugated with mannose BSA) protein using [111In]- in mature female Sprague-Dawley rat bone marrow after injecting for 1 hour.; assay type: ADME, organism-based
Rattus norvegicus [19] = species on record: Rattus norvegicus; assay: Biodistribution of Gd-LDTA (conjugated with mannose BSA) protein using [111In]- in mature female Sprague-Dawley rat liver after injecting for 96 hour.; assay type: ADME, organism-based
Rattus norvegicus [20] = species on record: Rattus norvegicus; assay: Biodistribution of In-LDTA (conjugated with BSA) protein using [111In]- in mature female Sprague-Dawley rat blood after injecting for 24 hour.; assay type: ADME, organism-based; outline: as §2
Rattus norvegicus [21] = species on record: Rattus norvegicus; assay: Biodistribution of In-LDTA (conjugated with mannoseBSA) protein using [111In]- in mature female Sprague-Dawley rat kidney after injecting for 48 hour.; assay type: ADME, organism-based; outline: as §2
Rattus norvegicus [22] = species on record: Rattus norvegicus; assay: Biodistribution of In-LDTA (conjugated with mannoseBSA) protein using [111In]- in mature female Sprague-Dawley rat liver after injecting for 24 hour.; assay type: ADME, organism-based; outline: as §2
Rattus norvegicus [23] = species on record: Rattus norvegicus; assay: Biodistribution of Gd-DTA (conjugated with BSA)protein using [111In]- in mature female Sprague-Dawley rat liver after injecting for 1 hour.; assay type: ADME, organism-based; outline: as §1
Rattus norvegicus [24] = species on record: Rattus norvegicus; assay: Biodistribution of Gd-LDTA (conjugated with galactose BSA) protein using [111In]- in mature female Sprague-Dawley rat bone after injecting for 24 hour.; assay type: ADME, organism-based, Bone element; outline: as §1
Rattus norvegicus [25] = species on record: Rattus norvegicus; assay: Biodistribution of Gd-DTA (conjugated with BSA)protein using [111In]- in mature female Sprague-Dawley rat blood after injecting for 1 hour.; assay type: ADME, organism-based; outline: as §1
Rattus norvegicus [26] = species on record: Rattus norvegicus; assay: Biodistribution of Gd-DTA (conjugated with BSA)protein using [111In]- in mature female Sprague-Dawley rat colon after injecting for 1 hour.; assay type: ADME, organism-based; outline: as §1
Rattus norvegicus [27] = species on record: Rattus norvegicus; assay: Biodistribution of Gd-LDTA (conjugated with galactose BSA) protein using [111In]- in mature female Sprague-Dawley rat bone marrow after injecting for 24 hour.; assay type: ADME, organism-based
Rattus norvegicus [28] = species on record: Rattus norvegicus; assay: Biodistribution of Gd-LDTA (conjugated with galactose BSA) protein using [111In]- in mature female Sprague-Dawley rat bone marrow after injecting for 4 hour.; assay type: ADME, organism-based
Rattus norvegicus [29] = species on record: Rattus norvegicus; assay: Biodistribution of Gd-LDTA (conjugated with galactose BSA) protein using [111In]- in mature female Sprague-Dawley rat colon after injecting for 48 hour.; assay type: ADME, organism-based; outline: as §1
Rattus norvegicus [30] = species on record: Rattus norvegicus; assay: Biodistribution of Gd-LDTA (conjugated with galactose BSA) protein using [111In]- in mature female Sprague-Dawley rat kidney after injecting for 24 hour.; assay type: ADME, organism-based; outline: as §1
Rattus norvegicus [31] = species on record: Rattus norvegicus; assay: Biodistribution of Gd-LDTA (conjugated with galactose BSA) protein using [111In]- in mature female Sprague-Dawley rat kidney after injecting for 96 hour.; assay type: ADME, organism-based
Rattus norvegicus [32] = species on record: Rattus norvegicus; assay: Biodistribution of Gd-LDTA (conjugated with galactose BSA) protein using [111In]- in mature female Sprague-Dawley rat liver after injecting for 1 hour.; assay type: ADME, organism-based; outline: as §1
Rattus norvegicus [33] = species on record: Rattus norvegicus; assay: Biodistribution of Gd-LDTA (conjugated with galactose BSA) protein using [111In]- in mature female Sprague-Dawley rat liver after injecting for 48 hour.; assay type: ADME, organism-based; outline: as §1
Rattus norvegicus [34] = species on record: Rattus norvegicus; assay: Biodistribution of Gd-LDTA (conjugated with mannose BSA) protein using [111In]- in mature female Sprague-Dawley rat bone after injecting for 48 hour.; assay type: ADME, organism-based, Bone element; outline: as §1
Rattus norvegicus [35] = species on record: Rattus norvegicus; assay: Biodistribution of Gd-DTA (conjugated with BSA)protein using [153Gd]- in mature female Sprague-Dawley rat bone after injecting for 96 hour.
Rattus norvegicus [36] = species on record: Rattus norvegicus; assay: Biodistribution of Gd-LDTA (conjugated with galactose BSA) protein using [153Gd]- in mature female Sprague-Dawley rat blood after injecting for 48 hour.

## Nc1ccc(CC(C(=O)O)N(CCN(CC(=O)O)CC(=O)O)CCN(CC(=O)O)CC(=O)O)cc1 (stereo unspecified)
Rattus norvegicus [1]
  ID/organ: 0.327%
Rattus norvegicus [2]
  ID/organ: 0.21%
Rattus norvegicus [3]
  ID/organ: 19.1%
Rattus norvegicus [4]
  ID/organ: 0.241%
Rattus norvegicus [5]
  ID/organ: 0.379%
Rattus norvegicus [6]
  ID/organ: 0.732%
Rattus norvegicus [7]
  ID/organ: 0.156%
Rattus norvegicus [8]
  ID/organ: 2.87%
Rattus norvegicus [9]
  ID/organ: 3.15%
Rattus norvegicus [10]
  ID/organ: 0.0462%
Rattus norvegicus [11]
  ID/organ: 0.379%
Rattus norvegicus [12]
  ID/organ: 0.329%
Rattus norvegicus [13]
  ID/organ: 0.29%
Rattus norvegicus [14]
  ID/organ: 0.112%
Rattus norvegicus [15]
  ID/organ: 10.5%
Rattus norvegicus [16]
  ID/organ: 17%
Rattus norvegicus [17]
  ID/organ: 2.13%
Rattus norvegicus [18]
  ID/organ: 2.61%
Rattus norvegicus [19]
  ID/organ: 24.4%
Rattus norvegicus [20]
  ID/organ: 10.8%
Rattus norvegicus [21]
  ID/organ: 0.465%
Rattus norvegicus [22]
  ID/organ: 75.2%
Rattus norvegicus [23]
  ID/organ: 14.2%
Rattus norvegicus [24]
  ID/organ: 7.01%
Rattus norvegicus [25]
  ID/organ: 83.4%
Rattus norvegicus [26]
  ID/organ: 0.952%
Rattus norvegicus [27]
  ID/organ: 0.04%
Rattus norvegicus [28]
  ID/organ: 0.109%
Rattus norvegicus [29]
  ID/organ: 35.3%
Rattus norvegicus [30]
  ID/organ: 0.14%
Rattus norvegicus [31]
  ID/organ: 0.193%
Rattus norvegicus [32]
  ID/organ: 91.3%
Rattus norvegicus [33]
  ID/organ: 34.8%
Rattus norvegicus [34]
  ID/organ: 20.4%
Rattus norvegicus [35]
  ID/organ: 44.6%
Rattus norvegicus [36]
  ID/organ: 0.037%
